An excerpt weighted towards active compounds, which were near 7.2% of everything screened.
M1 antag = M1 muscarinic receptor (rat) antagonism; CHO-M1 cells, Fluo-4 calcium, ACh EC80 antagonist mode; active compounds read low; 3.4% of 64,000 active; B-score at 10 µM; P08482;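 active = calcium fluorescence response, raw or row-and-column corrected B-score, differing from the plate sample mean either way at a set confidence level, mostly lower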
HEK293 NFkB inh = lowers PMA/ionomycin-induced NF-kB signal in HEK293 cells. HEK-293 NF-kB luciferase reporter, luminescence. inhibition, % at 3 µM. 0.21% of 62,000 active. AID 465;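 active = inhibition above the mean of all tested compounds plus 3 SD, cut at about 40% in these data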;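 note: 0% = stimulated DMSO wells and 100% = 10 µM reference inhibitor 5653914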
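System: NF-kB luciferase reporter HEK-293 cells | Replication: Single test | Control set: DMSO vs reference inhibitor | Evaluation: % inhibition | Schedule: 1 h pretreatment, 16 h stimulation, 37 °C | Probe or stimulus: PMA with ionomycin | Compound dosing: One dose, 3 µM | Detection: Luciferase luminescence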
M1 agonist = agonists of M1 muscarinic receptor; B-score at 10 µM; 3% of 64,000 active; CHO-M1 cells, Fluo-4 calcium fluorescence, agonist mode; active compounds read high;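 active = fluorescence rise, raw or as B-score row- and column-corrected plate score, outside the 99.7% band of its plate's samples, either direction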
D1 allo mod = D1 dopamine receptor (human) allosteric modulation. HEK293 D1, CRE-luciferase, dopamine EC30 potentiation; actives deviate in either direction. B-score at 10 µM. 5.9% of 58,000 active;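 active = luminescence count or its row- and column-corrected plate score outside the 99.7% band of the plate's sample wells, on either side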
Target sequence (P21728 whole entry, looked up): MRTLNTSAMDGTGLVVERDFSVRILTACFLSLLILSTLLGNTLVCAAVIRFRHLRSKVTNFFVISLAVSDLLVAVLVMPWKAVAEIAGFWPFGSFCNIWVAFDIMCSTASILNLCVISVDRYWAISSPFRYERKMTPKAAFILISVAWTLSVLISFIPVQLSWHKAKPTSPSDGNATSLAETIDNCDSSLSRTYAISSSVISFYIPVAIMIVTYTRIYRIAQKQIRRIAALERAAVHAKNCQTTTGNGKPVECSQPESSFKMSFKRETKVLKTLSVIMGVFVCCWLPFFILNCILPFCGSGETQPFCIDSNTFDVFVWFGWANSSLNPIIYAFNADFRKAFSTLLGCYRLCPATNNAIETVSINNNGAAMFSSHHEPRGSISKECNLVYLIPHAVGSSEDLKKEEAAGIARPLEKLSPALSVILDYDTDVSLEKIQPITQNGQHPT
BAP1 inh = human BAP1 deubiquitinase inhibition; Q92560; recombinant BAP1, Ub-AMC hydrolysis fluorescence kinetic; active compounds read low; calls only at 20 µM; 0.48% of 72,000 active;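 active = activity remaining at or below 50% of control, provided the compound also passes the data quality filters; inactive = the rest, including low values that fail the filters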;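 note: 100% = DMSO wells rate and 0% = substrate alone blank rate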
hDAT+cocaine = human DAT dopamine uptake with cocaine, either direction | LLC-PK1 hDAT cells, [14C]-dopamine uptake with cocaine IC80; actives deviate in either direction | B-score at 10 µM | 1.3% of 110,000 active | AID 449768;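 active = Z score or B-score, a plate-position-corrected score, falls beyond the plate's 99.7% confidence bounds, in either direction; inactive = both scores lie inside the 99.7% bounds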;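 note: scored against the spread of the other compound wells on the same plate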
D1 mod confirm = D1 receptor (human) allosteric modulation, confirmed; shares compounds with D1 allo mod; HEK293 D1 CRE-luciferase, dopamine EC30 potentiation; active compounds read high; luminescence at 10 µM; 88% of 2,200 active; AID 642;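 active = luminescence in either of two replicates above the same-plate mean plus 3 SD of the low-dose dopamine control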
D1 no dopamine = activates D1 CRE-luciferase signal without dopamine present; AID 646; shares compounds with D1 allo mod; 0.8% of 1,900 active; luminescence at 10 µM; HEK293 D1 CRE-luciferase, luminescence, no dopamine; active compounds read high; in the data active = luminescence above about 3900
Isoprot counter = isoproterenol response counter-screen activity for D1 modulators; shares compounds with D1 allo mod; HEK293 D1 CRE-luciferase, isoproterenol EC30 counter-screen; calls only at 10 µM; 63% of 2,200 active;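 active = luminescence in either replicate above plate mean of wells with a partly effective reference agonist dose plus 3 SD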;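 note: isoproterenol raises cAMP through native beta-adrenoceptor Gs so signal bypasses D1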
Starred values were filed as active, the others as inactive; i = inactive; . = not tested or not shown; + = active, no number.

SMILES | M1 antag | HEK293 NFkB inh | M1 agonist | D1 allo mod | BAP1 inh | hDAT+cocaine | D1 mod confirm | D1 no dopamine | Isoprot counter
CCCn1c(=O)c2ccccc2n2c(SCc3nc4ccccc4s3)nnc12 | 0.116 | -10.4 | 1.76 | 6.69* | i | 0.00614 | 7964* | 1868 | i
Cc1ccc(NC(=O)c2nnn(CC(=O)Nc3ccccc3)c2N)cc1C | 0.459 | 15.4 | -1.44 | -1.24 | i | -1.38 | . | . | .
COc1cc2c(cc1OC)CN(C(=O)COc1ccc(C)c(C)c1)CC2 | -0.357 | -1.7 | -1.21 | 13.4* | i | 0.448 | 21228* | 1676 | +
CCn1c(CC(C)C)n[nH]c1=S | 0.0243 | 3.5 | -0.224 | 0.891 | i | -1.5 | . | . | .
O=C(Nc1cccc(-c2cn3ccsc3n2)c1)c1ccccc1 | -0.732 | -2.7 | 0.471 | -1.18 | i | 1.4 | . | . | .
COc1ccc(N2CCN(C(=O)C3CCCN(S(=O)(=O)c4cccc5cccnc45)C3)CC2)cc1 (centres undefined) | -0.492 | 11.2 | 2.32 | -0.937 | i | 2.09 | . | . | .
CCCOC(=O)c1cccc(NC(=O)COc2c(C)cccc2C)c1 | . | . | . | . | i | . | . | . | .
N#Cc1nc(-c2ccco2)oc1NCCc1ccccc1 | -0.902 | 18.8 | -0.0489 | 5.51* | . | 0.427 | 13580* | 1764 | +
Cc1cc(N2CCCCCC2)nc(-c2ccccc2O)n1 | 0.187 | 8.3 | 0.208 | 1.98 | . | . | . | . | .
O=C(Nc1nc(-c2ccc(F)cc2)cs1)c1cccc([N+](=O)[O-])c1 | . | . | . | . | i | . | . | . | .
CCCn1c(=O)c2ccccc2n2c(SCCOc3ccccc3)nnc12 | 0.579 | 13.0 | 0.599 | 4.72* | i | 0.78 | 10356* | . | i
FC(F)(F)c1cc(-c2ccco2)nc(NCc2ccco2)n1 | 0.763 | 18.3 | -1.16 | 14.7* | i | 0.849 | 10384* | 1612 | +
COc1ccc(C(=O)c2ccc(OCC(C)C)cc2)cc1 | . | . | . | . | i | . | . | . | .
Cn1c(=O)oc2cc(S(=O)(=O)NCc3ccccn3)ccc21 | 0.0817 | 10.6 | 0.823 | -0.7 | i | 0.319 | . | . | .
CCN1C(=O)NC(c2ccc(Cl)cc2)C(C(=O)OCCc2ccccc2)=C1C (centres undefined) | . | . | . | . | i | . | . | . | .
N#CCCN(CCC#N)S(=O)(=O)c1ccccc1 | . | . | . | . | i | . | . | . | .
Nc1nc2n(n1)C(c1cccs1)CC(c1ccccc1)N2 (centres undefined) | 0.343 | 20.2 | -0.768 | 14.1* | i | -0.302 | 13800* | . | +
COc1ccc(C2=Nn3c(nnc3-c3ccccc3)SC2)cc1OC | 0.563 | . | -0.561 | 29* | i | 0.00667 | 21404* | . | +
c1ccc(C2=Nn3c(nnc3-c3cccnc3)SC2)cc1 | -0.772 | 16.7 | -0.00238 | 4.89* | i | -0.947 | 11260* | 1752 | i
N#CC1=C(N)Oc2n[nH]c(-c3ccccc3)c2C1c1cccnc1 (centres undefined) | 0.677 | 6.4 | 0.369 | 1.8 | i | -0.0148 | . | . | .
CN(c1ccccc1)c1nc(N2CCCC2)nc(-n2ccnc2)n1 | -1.25 | 27.7 | 1.08 | 4.9* | i | 0.816 | 11496* | 1580 | +
Cn1c(SCC(=O)NCc2ccc3c(c2)OCO3)nnc1-c1cccs1 | 0.343 | 11.1 | 0.537 | -0.0696 | . | 0.00858 | . | . | .
O=C(COc1cccc(NC(=O)c2cccc([N+](=O)[O-])c2)c1)c1ccc(F)cc1 | . | . | . | . | . | 1.23 | . | . | .
c1ccc(-c2csc3ncn4cnnc4c23)cc1 | 0.957 | -5.5 | -0.452 | 17.8* | i | 0.732 | 18512* | 1700 | +
CC12CC(c3ccccc3O1)C(C(=O)N1CCOCC1)C(=O)N2 (centres undefined) | -0.194 | 16.0 | -0.0136 | 3.3* | i | -0.54 | 4036 | 1440 | i
